{"data": "Experimental data of several laboratories", "CDK2 with cyclin A2": "Cyclin-dependent kinase 2, with cyclin A2 (CDK2, Homo sapiens, UniProt P24941)", "ST14": "Suppressor of tumorigenicity 14 protein (ST14, Homo sapiens, UniProt Q9Y5Y6)", "note": "Each line is one published result; the experiments were not run side by side."}
{"Compound": "CNC(=O)c1cc(Oc2ccc(NC(=O)Nc3ccc(Cl)c(C(F)(F)F)c3)cc2)ccn1", "target": "CDK2 with cyclin A2", "test": "enzyme activity, inhibitor", "conditions": "1 µM", "measurement": "inhibition", "result": "81.4%"}
{"Compound": "COc1cc(-c2cncc3c2CN(C)Cc2cc(N4CCNCC4)ccc2-3)cc(OC)c1OC", "target": "Cyclin-dependent kinase 2, with cyclin A (CDK2, Homo sapiens, UniProt P24941)", "test": "enzyme activity, inhibitor", "conditions": "1 µM", "measurement": "remaining activity", "result": "100%"}
{"Compound": "CC(=O)Nc1c(N)nc(SCC(=O)NN)[nH]c1=O", "target": "CDK2 with cyclin A2", "test": "enzyme activity, inhibitor", "conditions": "0.5 µM", "measurement": "inhibition", "result": "53.4%"}
{"Compound": "CNc1ncc2c(/C=C/C(=O)N3CCC(OC)CC3)nn(Cc3cccc(C(F)(F)F)c3)c2n1", "target": "ALK tyrosine kinase receptor (ALK, Homo sapiens, UniProt Q9UM73)", "test": "enzyme activity, inhibitor, radiometric", "conditions": "1 µM", "measurement": "remaining activity", "result": "83%"}
{"Compound": "CC(C)C[C@H](NC(=O)[C@H](Cc1cscn1)NC(=O)CCc1ccccc1)C(=O)N[C@@H](CCCNC(=N)N)C(=O)c1nc2ccccc2s1", "target": "ST14", "test": "enzyme activity, inhibitor", "conditions": "0.1 µM", "measurement": "remaining activity", "result": "5%"}
{"Compound": "CC(=O)Nc1c(N)nc(SCC(=O)N/N=C/c2ccc([N+](=O)[O-])cc2)[nH]c1=O", "target": "CDK2 with cyclin A2", "test": "enzyme activity, inhibitor", "conditions": "0.1 µM", "measurement": "inhibition", "result": "37.6%"}
{"Compound": "CC(C)[C@@H](CC(=O)N[C@@H](CCCNC(=N)N)C(=O)c1nc2ccccc2s1)NC(=O)[C@H](Cc1cscn1)NC(=O)CCc1ccccc1", "target": "ST14", "test": "enzyme activity, inhibitor", "conditions": "0.1 µM", "measurement": "remaining activity", "result": "81%"}
{"Compound": "Cc1cc([C@@H](C)Nc2ccccc2C(=O)O)c2nc(N3CCC(F)(F)CC3)c(C#N)c(=O)n2c1", "target": "Angiopoietin-1 receptor (TEK, Homo sapiens, UniProt Q02763)", "test": "binding, competition with immobilised ligand", "conditions": "1 µM", "measurement": "remaining binding", "result": "60%"}
{"Compound": "CC(C)(C)C[C@H](NC(=O)[C@H](Cc1cscn1)NC(=O)CCc1ccccc1)C(=O)N[C@@H](CCCNC(=N)N)C(=O)c1nc2ccccc2s1", "target": "ST14", "test": "enzyme activity, inhibitor", "conditions": "0.1 µM", "measurement": "remaining activity", "result": "34%"}
{"Compound": "C=CC(=O)N1CCC(COCC(=O)N2CCN(c3nc(-c4cnc(N)nc4C(F)F)nc(N4CCOC[C@@H]4C)n3)CC2)CC1", "target": "ALK tyrosine kinase receptor (ALK, Homo sapiens, UniProt Q9UM73, C1156Y)", "test": "binding, competition with immobilised ligand", "conditions": "1 µM", "measurement": "remaining binding", "result": "79%"}
